By inhibition is commonly meant the drop in the measured response relative to a control, in per cent.

Results on 8 compounds are retold here after ChEMBL document CHEMBL4261510, “Synthesis of novel inhibitors of α-amylase based on the thiazolidine-4-one skeleton containing a pyrazole moiety and their configurational studies” (Medchemcomm, 2017).

Experiment [1] addresses Alpha amylase (Homo sapiens) (UniProt P0DUB6). Description: Inhibition of human alpha-amylase at 200 ug/ml using starch as substrate preincubated for 30 mins by 3,5-dinitrosalicylic acid color reagent based assay relative to control. The gist of the method: (§1)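 Test samples were prepared as a DMSO stock of 10 mg/10 mL and assayed at 50, 100 and 200 μg mL–1. Enzyme was at 1 unit per mL in 20 mM sodium phosphate, pH 6.9. Sample and enzyme were incubated 30 min at 25 °C. DNSA colour reagent was added, then heated 15 min at 85 °C and read at 595 nm. Soluble potato starch (0.5–1% w/v) was the substrate. Inhibition % was taken against a DMSO control, with blanks correcting background.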

Experiment [2] has the same target. Description: Inhibition of human alpha-amylase at 50 ug/ml using starch as substrate preincubated for 30 mins by 3,5-dinitrosalicylic acid color reagent based assay relative to control. The gist of the method:
as §1

Experiment [3] has the same target. Kind of experiment: Inhibition of human alpha-amylase at 100 ug/ml using starch as substrate preincubated for 30 mins by 3,5-dinitrosalicylic acid color reagent based assay relative to control. The gist of the method: as §1

Sequence of Alpha amylase (Homo sapiens) (P0DUB6 whole entry, looked up): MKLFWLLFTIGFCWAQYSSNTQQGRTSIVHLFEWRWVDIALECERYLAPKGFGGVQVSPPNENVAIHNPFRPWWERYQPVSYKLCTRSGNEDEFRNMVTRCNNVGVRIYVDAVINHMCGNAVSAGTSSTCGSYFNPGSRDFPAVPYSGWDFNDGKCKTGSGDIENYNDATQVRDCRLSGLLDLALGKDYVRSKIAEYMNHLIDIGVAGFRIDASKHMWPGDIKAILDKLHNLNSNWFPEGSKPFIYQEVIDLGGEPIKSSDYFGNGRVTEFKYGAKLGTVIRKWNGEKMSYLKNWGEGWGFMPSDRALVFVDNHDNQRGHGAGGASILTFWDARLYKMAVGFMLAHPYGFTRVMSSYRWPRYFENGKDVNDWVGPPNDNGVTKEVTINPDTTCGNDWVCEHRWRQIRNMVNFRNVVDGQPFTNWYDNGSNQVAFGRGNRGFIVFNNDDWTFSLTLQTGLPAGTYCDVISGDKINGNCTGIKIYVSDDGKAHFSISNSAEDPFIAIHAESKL

Take `Cc1ccc(/N=C2/NC(=O)/C(=C/c3cn(-c4ccccc4)nc3-c3ccc(Cl)cc3)S2)cc1`: the inhibition in experiment [1] worked out at 75%; in experiment [2] it was 50.9%; in experiment [3] it was 81.1%.

In the case of `Cc1ccc(/N=C2/NC(=O)/C(=C/c3cn(-c4ccccc4)nc3-c3ccc(C)cc3)S2)cc1`, the inhibition in experiment [1] was determined as 84%; in experiment [2], 79.2%; in experiment [3] it was 83.7%.

For `Cc1ccc(/N=C2/NC(=O)/C(=C/c3cn(-c4ccccc4)nc3-c3ccc(F)cc3)S2)cc1`, the inhibition came to 78% in experiment [1], 77.1% in experiment [2] and 81.6% in experiment [3].

As to `Cc1ccc(/N=C2/NC(=O)/C(=C/c3cn(-c4ccccc4)nc3-c3ccccc3)S2)cc1`, the inhibition turned out to be 84.3% in experiment [1], 48.1% in experiment [2] and 81.6% in experiment [3].

With `Cc1ccc(/N=C2/NC(=O)/C(=C/c3cn(-c4ccccc4)nc3-c3ccc([N+](=O)[O-])cc3)S2)cc1`, the inhibition in experiment [1] was found to be 58%; in experiment [2], 65.1%; in experiment [3], 88.2%.

In the case of `C[C@H]1O[C@H](O[C@H]2[C@H](O)[C@@H](O)[C@@H](O[C@H]3[C@H](O)[C@@H](O)C(O)O[C@@H]3CO)O[C@@H]2CO)[C@H](O)[C@@H](O)[C@@H]1N[C@H]1C=C(CO)[C@@H](O)[C@H](O)[C@H]1O` (some centres undefined), the inhibition is 63.7% in experiment [1], 48.6% in experiment [2] and 53.8% in experiment [3].

On to `Cc1ccc(/N=C2/NC(=O)/C(=C/c3cn(-c4ccccc4)nc3-c3ccc(Br)cc3)S2)cc1`, for which the inhibition in experiment [1] turned out to be 97.4%; in experiment [2], 52.1%; in experiment [3] it was 72.9%.

As for `COc1ccc(-c2nn(-c3ccccc3)cc2/C=C2\S/C(=N\c3ccc(C)cc3)NC2=O)cc1`, the inhibition in experiment [1] stood at 92.2%; in experiment [2], 75.9%; in experiment [3], 90%.
